Most compounds without a hit are left out; they make up all but 1.7% or so of the library.
NR1D1 modulator – modulators of human Rev-erb alpha DNA binding. P20393. 370,000 tested, 0.79% active. Rev-erbα–FITC-DNA binding, fluorescence polarization, 90 min. activity, % at 10 µM;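 active = activity above about 14%, limit read from the data; passing the limit was not always enough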;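 note: 0% = DMSO wells with 35 nM protein and 100% = DMSO wells with 750 nM protein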
TPT1 inh – C. albicans TPT1 enzyme inhibition. 300,000 tested, 0.81% active. AID 1962. recombinant caTPT1, FP RNA substrate dephosphorylation. inhibition, % at 5 µM;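 active = inhibition above the mean of all tested compounds plus 3 SD, set per screening campaign, cut at about 24% in these data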;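 note: plate controls were DMSO alone for no effect and ferristatin control at 100 nM for full effect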
CSN deneddyl inh – inhibitors of human CSN-mediated cullin deneddylation. 360,000 tested, 0.38% active. Purified CSN, SCF-Nedd8-OG deneddylation, fluorescence polarization. inhibition, % at 12.5 µM. Q92905. AID 651999;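 active = pattern-corrected inhibition above about 35%, with an unprinted fluorescence ratio check between 0.5 and 1.5, limit read from the data, passing the limit was not always enough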;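 note: 0% = enzyme with substrate and 100% = substrate without enzyme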
Target sequence (Q92905 whole entry, looked up, one chain of several): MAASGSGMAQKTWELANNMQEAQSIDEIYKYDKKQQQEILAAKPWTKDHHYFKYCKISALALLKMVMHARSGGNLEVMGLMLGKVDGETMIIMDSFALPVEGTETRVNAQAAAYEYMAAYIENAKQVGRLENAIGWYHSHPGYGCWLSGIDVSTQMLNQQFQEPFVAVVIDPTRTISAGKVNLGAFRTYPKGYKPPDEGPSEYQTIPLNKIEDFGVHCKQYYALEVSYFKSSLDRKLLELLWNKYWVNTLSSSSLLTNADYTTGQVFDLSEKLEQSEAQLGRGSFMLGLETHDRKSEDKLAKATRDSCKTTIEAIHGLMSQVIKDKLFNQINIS
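Assay system: purified human Csn5 enzyme expressed in HEK293T cells; measure: % inhibition; also added: SCFSkp2-Nedd8OG substrate at 10 nM final; technique: fluorescence polarization; times: reaction 90 min, room temperature; medium: Tris buffer pH 7.5, NaCl, DTT, Tween-20, trehalose, ovalbumin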
HNF4A DNA FP – change in binding of human HNF4 alpha to DNA. P41235. HNF4a-FITC DNA binding, fluorescence polarization, 1 h. activity change, % at 10 µM. 360,000 tested, 0.3% active; in the data active = activity change above about 30%, passing the limit was not always enough
caTPT1 confirm – confirmation of Candida albicans TPT1 inhibitors; 2,400 tested, 74% active; inhibition, % at 5 µM; AID 2149; recombinant caTPT1, fluorescence polarization, RNase T1 coupled; shares compounds with TPT1 inh;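 active = inhibition above the primary screen limit, the mean inhibition of all tested compounds plus 3 SD, cut at about 25% in these data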
RNase T1 inh – counter-screen for TPT1 inhibitors: inhibitors of Aspergillus oryzae RNase T1; AID 2153; 2,400 tested, 83% active; inhibition, % at 5 µM; RNase T1 cleavage, fluorescence polarization, 1536-well; shares compounds with TPT1 inh;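 active = inhibition above the solvent-only control well mean plus 3 SD, limit set per screening run, cut at about 23% in these data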;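 note: plate controls were DMSO wells with enzyme for no effect and wells without RNase T1 for full effect; inhibitors block cleavage so intact labeled substrate keeps polarization high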
Target sequence (P00651 whole entry, looked up): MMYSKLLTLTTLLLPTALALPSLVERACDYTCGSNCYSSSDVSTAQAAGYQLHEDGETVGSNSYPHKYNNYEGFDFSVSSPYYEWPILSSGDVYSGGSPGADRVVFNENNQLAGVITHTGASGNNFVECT
CSN deneddyl val – validation of inhibitors of human CSN-mediated cullin deneddylation; Csn5 deneddylation of SCF-Nedd8OG, fluorescence polarization, 90 min; AID 720654; inhibition, % at 16.6 µM; 540 tested, 62% active; shares compounds with CSN deneddyl inh; in the data active = inhibition above about 50%;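 note: 0% = DMSO with enzyme and 100% = no enzyme wells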
MMP-2 counter – counter-screen for CSN deneddylation inhibitors: human MMP-2 inhibition; shares compounds with CSN deneddyl inh; recombinant MMP-2, FRET substrate fluorescence, 60 min; inhibition, % at 16.6 µM; 540 tested, 33% active; AID 720655;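 active = corrected plate-normalized z-score of 5 or more, or -5 or less, or inhibition of 15% or more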;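 note: plate controls were DMSO wells with enzyme for no effect and buffer wells lacking MMP-2 for full effect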
Thrombin counter – thrombin (bovine) inhibition, counter-screen for CSN hits; shares compounds with CSN deneddyl inh; bovine thrombin cleavage of Ub4-pepOG, fluorescence polarization; inhibition, % at 16.6 µM; 540 tested, 49% active; AID 720656;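 active = inhibition at or above a set limit, with a fluorescence interference ratio between 0.5 and a set maximum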
HNF4a DNA conf – change in binding of human HNF4 alpha to DNA, retest | shares compounds with HNF4A DNA FP | HNF4A-FITC DNA binding, fluorescence polarization, 1 h | activity change, % at 12.5 µM | 210 tested, 99% active; call rule not given here
Rev-erbA confirm – Rev-erb alpha (human) modulation, hit confirmation. shares compounds with NR1D1 modulator. Rev-erb alpha FITC-DNA binding, fluorescence polarization, 90 min. activation, % at 25 µM. 3,000 tested, 61% active. AID 1259319;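 active = activation at or above a set limit, or at least 3 SD above the negative control mean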;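 note: 0% = 35 nM protein with DMSO and 100% = 750 nM protein high control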
RORg DNA counter – affects RORgamma DNA binding in a Rev-erb alpha counter-screen; shares compounds with NR1D1 modulator; purified RORgamma protein-FITC-DNA binding, fluorescence polarization; IC50, µM; 910 tested, 8% active; AID 1259320;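 active = Compounds whose fitted half-maximal concentration for disrupting protein-DNA binding is below 10 micromolar; the record names Rev-erb in its text, so the target is in doubt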
* marks the source's active call; other numbers are inactive results; i = inactive; . = not tested or not shown; + = active, no number.

SMILES	NR1D1 modulator	TPT1 inh	CSN deneddyl inh	HNF4A DNA FP	caTPT1 confirm	RNase T1 inh	Rev-erbA confirm	others
Cn1cc(/C=C/c2cc[n+](C)cc2)c2cc(Cl)ccc21	164.8*	59.8*	0.1	93.0	67.8*	70.2*	139.7*	RORg DNA counter=>40
COc1cc(OC)c(N(C)S(=O)(=O)c2cccc(C(=O)OCC(=O)N3CCOCC3)c2)cc1Cl	2.6	.	3.6	1.5	.	.	.
Cc1ccc(/C=C/C(=O)c2ccccc2O)cc1	-1.8	2.2	4.6	1.5	.	.	.
CN(C)c1ccc(-n2cccc2/C=C/[N+](=O)[O-])cc1	-2.4	-2.9	-5.3	6.4	.	.	.
O=C(/C=C/c1ccc(OCCCF)cc1)Nc1ccnc(-c2ccncc2)n1	-2.5	1.4	2.5	3.6	.	.	.
CC(C)C[C@H]1COc2cccc(NCCO)c2S(=O)(=O)N1	-5.3	.	.	.	.	.	.
O=C(OCCN1C(=O)c2cccc3c(N4CCOCC4)ccc(c23)C1=O)c1ccc(Cl)cc1Cl	259.9*	59.3*	-57.8	-37.4	64.4*	70.5*	206.3*	RORg DNA counter=4.52*
CC(C)CC[n+]1ccccc1/C=C/c1ccc(N(C)C)cc1	31.6*	44.4*	37.8*	55.2*	49.2*	57.8*	30.1*	CSN deneddyl val=88.3*;MMP-2 counter=-57.6*;Thrombin counter=11.2;RORg DNA counter=>40
N#Cc1ccc(-c2cccnc2)nc1SCC(=O)c1ccccc1	23.1*	67.2*	30.1	46.2*	66.1*	73.5*	30.0*	HNF4a DNA conf=48.9*
O=C(NCc1ccccc1)[C@@H]1CCCN1C(=O)[C@H]1CCCN1C(=O)N1CCCCC1	1.9	.	.	.	.	.	.
O=c1cc(N2CCN(c3cccc(Cl)c3Cl)CC2)[nH]c(=O)n1C1CCCCC1	-2.6	.	.	.	.	.	.
N#Cc1ccc(-c2ccccc2)nc1SCC(=O)c1cccc(Cl)c1	38.5*	45.0*	3.5	3.9	27.4*	36.0*	18.0*
CCC[C@H]1[C@@H](OC(=O)NCc2ccco2)CC[C@@]23CCCN2C(=O)CCC[C@@H]13	3.4	.	.	.	.	.	.
Cc1ccc(O)c(C(=O)c2cc(C#N)c(=O)n(-c3c(C)n(C)n(-c4ccccc4)c3=O)c2)c1	0.5	11.8	4.2	6.3	.	.	.
COc1ccc(NC(=O)NCCCN2CCN(c3ccc(F)cc3)CC2)cc1OC	-4.8	.	.	.	.	.	.
Nc1nc(-c2cccs2)c(CC(=O)O)s1	2.8	2.4	8.5	0.8	.	.	.
CCCCN1C(=O)/C(=C/C=C2/CC(C)(C)CN2C)SC1=S	83.6*	169.1*	-95.2	-78.4	173.5*	159.7*	94.5*	RORg DNA counter=9.78*
Cc1cc(C)cc(NC(=S)/C(=C(\[O-])c2ccc(Cl)s2)[n+]2cccc(C)c2)c1	4.7	9.3	-4.0	2.7	.	.	.
CCN1C(=O)/C(=C/C=C2/SCCN2C)SC1=S	77.7*	+	103.2	196.7	168.2*	157.4*	148.4*	RORg DNA counter=i
CCN(CC)c1ccc(N=Nc2ncn[nH]2)cc1	26.4*	24.6*	6.9	23.4	24.3*	35.4*	26.5*
COC(=O)CSc1nc2cc3c(cc2cc1C)OCCO3	4.8	-1.0	-0.3	4.2	.	.	.
COC(=O)[C@]12C[C@H](CC(=O)NCCc3ccccc3OC)C(=O)N(CCC3=CCCCC3)C1=C[C@H](COCc1ccccc1)O[C@@H]2C	-1.5	.	.	.	.	.	.
